Results as given in PMC9305210 (British Journal of Clinical Pharmacology, 2022).
Read-outs that look alike come from different tables or passages of the source. Marks after values point to notes of the source that are not given here.

Tests used:
[1] = type: in vivo, human; settings: for half-life / AUC: human; for half-life / AUC / CL/F, mean (CV%): plasma; for half-life: oral; for AUC: po, AUCτ, mean (CV%), AUCτ = AUC24
[2] = Urine pharmacokinetics; type: in vivo, human; settings: for Ae t, mean (CV%) / f e, mean (CV%): urine
[3] = test system: plasma 24S‐hydroxycholesterol (24HC); assay: Pharmacodynamics: time‐matched percentage change from baseline in plasma 24HC; type: in vivo, human
How it was run: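 Healthy adults (18-55 y, BMI 18-30 kg/m2), 6 active:2 placebo, double-blind; oral solution QD or BID after ≥8 h fast. 24HC by LC-MS/MS, validated 2.00-100 ng/mL. Time-matched % change from baseline; AUEC24/E24 for QD, AUEC12/E12 for BID.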

[4] = Safety and tolerability; type: in vivo, human; settings: 100 mg QD, n = 6
How it was run: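 Randomized, double-blind, placebo-controlled; cohorts of 8 (6:2) healthy adults given oral solution daily for a planned 14 days after ≥8 h fast, confined on site days −3 to 15 plus 1 follow-up day. Monitoring covered AEs, physical examination, BMI, vital signs, ECG and clinical laboratory tests. Subjects with ≥1 treatment-emergent AE counted across all subjects receiving at least one dose.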

[5] = soticlestat 100 mg QD oral solution, day 1
[6] = soticlestat 100 mg QD oral solution, day 14
[7] = soticlestat 300 mg QD oral solution, day 1
[8] = soticlestat 300 mg QD oral solution, day 14
[9] = soticlestat 400 mg QD oral solution, day 1
[10] = soticlestat 400 mg QD oral solution, day 14
[11] = soticlestat 600 mg QD oral solution, day 1
[12] = day 14, 400 mg dose (range 100‐400 mg QD)

O=C(c1cccnc1-c1ccncc1)N1CCC(O)(Cc2ccccc2)CC1 [Soticlestat, soticlestat]
increase in AUCτ at steady state (accumulation ratio based on AUC) ([1]; 300 mg QD for 14 days): ~1.42 fold | increase in C max at steady state (day 14 vs day 1) ([1]; 300 mg QD for 14 days): approximately 1.74 fold | accumulation ratio based on AUC ([1]; 400 mg QD): 1.20 | dose proportionality of steady‐state exposure ([1]; 100‐400 mg QD, 14 days): slightly greater than dose‐proportional | increase in single‐dose mean AUC∞ over 6‐fold dose range ([1]; day 1, 100‐600 mg): 9.35 fold | increase in single‐dose mean C max over 6‐fold dose range ([1]; day 1, 100‐600 mg): 6.55 fold | time‐dependent effect of PK on repeat dosing ([1]; day 1 vs day 14): not apparent | increase in mean AUCτ over 4‐fold dose range ([1]; day 14, 100‐400 mg QD): 6.12 fold | increase in mean C max over 4‐fold dose range ([1]; day 14, 100‐400 mg QD): 6.08 fold | half-life ([1]; elimination half‐life, overall, as summarised in abstract): ~4 h | half-life ([1]; mean half‐life, at 300 mg QD and 400 mg QD): ~4 h | half-life ([1]; mean terminal elimination half‐life (t ½z), range across groups, day 1 and day 14, all doses): 3.49 to 4.83 h | AUC ([1]; 100 mg, soticlestat 100 mg QD oral solution, day 1): 446 ng·h/mL | AUC ([1]; 100 mg, soticlestat 100 mg QD oral solution, day 14): 458 ng·h/mL | AUC ([1]; 300 mg, soticlestat 300 mg QD oral solution, day 1): 2030 ng·h/mL | AUC ([1]; 300 mg, soticlestat 300 mg QD oral solution, day 14): 2690 ng·h/mL | AUC ([1]; 400 mg, soticlestat 400 mg QD oral solution, day 1): 2500 ng·h/mL | AUC ([1]; 400 mg, soticlestat 400 mg QD oral solution, day 14): 2800 ng·h/mL | AUC ([1]; 600 mg, soticlestat 600 mg QD oral solution, day 1): 4180 ng·h/mL | exposure accumulation on day 14 compared with day 1 ([1]; once‐daily dosing of 100 or 400 mg for 14 days): did not appear to result in exposure accumulation | CL/F, mean (CV%) [1, 5]: 248 (40.4) ^c L/h | CL/F, mean (CV%) [1, 6]: 234 (29.6) L/h | CL/F, mean (CV%) ([1]; soticlestat 300 mg BID oral solution, day 1 after first dose): 232 (47.3) ^e L/h | CL/F, mean (CV%) [1, 7]: 185 (47.6) L/h | CL/F, mean (CV%) [1, 8]: 130 (43.9) L/h | CL/F, mean (CV%) [1, 9]: 187 (38.8) L/h | CL/F, mean (CV%) [1, 10]: 166 (44.4) L/h | CL/F, mean (CV%) [1, 11]: 194 (57.5) L/h | dose proportionality of systemic exposure ([1]; single doses of 100‐600 mg QD): slightly greater than dose‐proportional | renal excretion / renal elimination ([2]; all doses): negligible | Ae t, mean (CV%) ([2]; Ae τ = Ae 12, soticlestat 300 mg BID oral solution, day 1): 0.490 (75.9) mg | Ae t, mean (CV%) ([2]; Ae τ = Ae 24, soticlestat 100 mg QD oral solution, day 1): 0.0900 (25.6) mg | Ae t, mean (CV%) ([2]; Ae τ = Ae 24, soticlestat 100 mg QD oral solution, day 14): 0.0800 (30.0) mg | Ae t, mean (CV%) ([2]; Ae τ = Ae 24, soticlestat 300 mg QD oral solution, day 1): 0.660 (84.3) mg | Ae t, mean (CV%) ([2]; Ae τ = Ae 24, soticlestat 300 mg QD oral solution, day 14): 0.56 (83.4) mg | Ae t, mean (CV%) ([2]; Ae τ = Ae 24, soticlestat 400 mg QD oral solution, day 1): 0.920 (47.7) mg | Ae t, mean (CV%) ([2]; Ae τ = Ae 24, soticlestat 400 mg QD oral solution, day 14): 1.01 (31.9) mg | Ae t, mean (CV%) ([2]; Ae τ = Ae 24, soticlestat 600 mg QD oral solution, day 1): 1.440 (74.4) mg | f e, mean (CV%) [2, 5]: 0.0900 (25.6) % | f e, mean (CV%) [2, 6]: 0.0800 (30.0) % | f e, mean (CV%) ([2]; soticlestat 300 mg BID oral solution, day 1): 0.160 (75.9) % | f e, mean (CV%) [2, 7]: 0.220 (84.3) % | f e, mean (CV%) [2, 8]: 0.190 (83.4) % | f e, mean (CV%) [2, 9]: 0.230 (47.7) % | f e, mean (CV%) [2, 10]: 0.250 (31.9) % | f e, mean (CV%) [2, 11]: 0.240 (74.4) % | 24HC AUECτ, mean (CV%), percentage change from baseline (day −1) ([3]; AUECτ = AUEC12, 300 mg BID, day 1): −6.90 (−75.9) % | 24HC AUECτ, mean (CV%), percentage change from baseline (day −1) ([3]; AUECτ = AUEC24, 100 mg QD, day 1): −8.15 (−45.4) % | 24HC AUECτ, mean (CV%), percentage change from baseline (day −1) ([3]; AUECτ = AUEC24, 100 mg QD, day 14): −46.8 (−9.2) % | 24HC AUECτ, mean (CV%), percentage change from baseline (day −1) ([3]; AUECτ = AUEC24, 300 mg QD, day 1): −12.7 (−36.5) % | 24HC AUECτ, mean (CV%), percentage change from baseline (day −1) ([3]; AUECτ = AUEC24, 300 mg QD, day 14): −61.9 (−17.0) % | 24HC AUECτ, mean (CV%), percentage change from baseline (day −1) ([3]; AUECτ = AUEC24, 400 mg QD, day 1): −11.7 (−34.5) % | 24HC AUECτ, mean (CV%), percentage change from baseline (day −1) ([3]; AUECτ = AUEC24, 400 mg QD, day 14): −62.7 (−7.3) % | 24HC AUECτ, mean (CV%), percentage change from baseline (day −1) ([3]; AUECτ = AUEC24, 600 mg QD, day 1): −14.0 (−27.9) % | 24HC E t, mean (CV%), percentage change from baseline (day −1) ([3]; E t = E 12, 300 mg BID, day 1): −10.5 (−63.8) % | 24HC E t, mean (CV%), percentage change from baseline (day −1) ([3]; E t = E 24, 100 mg QD, day 1): −20.9 (−49.0) % | 24HC E t, mean (CV%), percentage change from baseline (day −1) ([3]; E t = E 24, 100 mg QD, day 14): −49.1 (−11.9) % | 24HC E t, mean (CV%), percentage change from baseline (day −1) ([3]; E t = E 24, 300 mg QD, day 1): −22.4 (−19.5) % | 24HC E t, mean (CV%), percentage change from baseline (day −1) ([3]; E t = E 24, 300 mg QD, day 14): −63.8 (−19.3) % | 24HC E t, mean (CV%), percentage change from baseline (day −1) ([3]; E t = E 24, 400 mg QD, day 1): −28.4 (−28.1) % | 24HC E t, mean (CV%), percentage change from baseline (day −1) ([3]; E t = E 24, 400 mg QD, day 14): −65.6 (−6.0) % | 24HC E t, mean (CV%), percentage change from baseline (day −1) ([3]; E t = E 24, 600 mg QD, day 1): −30.6 (−41.0) % | maximum decrease from baseline in 24HC AUEC24 [3, 12]: 62.66% | maximum decrease from baseline in 24HC E24 [3, 12]: 65.59% | Number of subjects (%) with SAEs [4]: 0 | Number of subjects (%) with TEAEs [4]: 0 | Number of subjects (%) with TEAEs: Leading to discontinuation [4]: 0 | Number of subjects (%) with TEAEs: Mild [4]: 0
